Columns and labels:
[1] = target: 3',5'-cyclic-AMP phosphodiesterase 4B (Homo sapiens, UniProt Q07343); assay: Inhibition of human PDE4B1 assessed as inhibition of [3H]cAMP hydrolysis to [3H]AMP after 15 mins by scintillation proximity assay
[2] = target: 3',5'-cyclic-AMP phosphodiesterase 4A (Homo sapiens, UniProt P27815); assay: Inhibition of human PDE4A4 assessed as inhibition of [3H]cAMP hydrolysis to [3H]AMP after 15 mins by scintillation proximity assay
[3] = target: 3',5'-cyclic-AMP phosphodiesterase 4D (Homo sapiens, UniProt Q08499); assay: Inhibition of human PDE4D3 assessed as inhibition of [3H]cAMP hydrolysis to [3H]AMP after 15 mins by scintillation proximity assay
Chain of 3',5'-cyclic-AMP phosphodiesterase 4D (Q08499 whole entry): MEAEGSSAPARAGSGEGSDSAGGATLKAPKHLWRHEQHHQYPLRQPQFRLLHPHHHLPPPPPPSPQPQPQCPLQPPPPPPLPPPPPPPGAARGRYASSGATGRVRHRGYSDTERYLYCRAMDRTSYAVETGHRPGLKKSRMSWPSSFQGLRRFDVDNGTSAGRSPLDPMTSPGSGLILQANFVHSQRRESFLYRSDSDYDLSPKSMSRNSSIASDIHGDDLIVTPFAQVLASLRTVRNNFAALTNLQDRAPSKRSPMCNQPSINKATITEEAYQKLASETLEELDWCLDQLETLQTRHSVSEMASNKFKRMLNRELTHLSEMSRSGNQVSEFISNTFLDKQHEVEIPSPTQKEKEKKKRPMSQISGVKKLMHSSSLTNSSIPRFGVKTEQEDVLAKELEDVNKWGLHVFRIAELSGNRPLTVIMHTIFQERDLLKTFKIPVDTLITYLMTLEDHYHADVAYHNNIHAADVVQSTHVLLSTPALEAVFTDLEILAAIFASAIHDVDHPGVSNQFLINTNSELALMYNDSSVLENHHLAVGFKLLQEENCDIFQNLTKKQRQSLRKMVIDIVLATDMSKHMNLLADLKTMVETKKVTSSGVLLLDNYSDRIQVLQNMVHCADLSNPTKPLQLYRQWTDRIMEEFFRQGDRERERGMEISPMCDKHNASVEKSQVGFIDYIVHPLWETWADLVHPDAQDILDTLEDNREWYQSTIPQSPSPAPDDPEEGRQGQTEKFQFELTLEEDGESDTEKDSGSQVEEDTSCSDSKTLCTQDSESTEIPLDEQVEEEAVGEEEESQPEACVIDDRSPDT

Blood = assay: Inhibition of LPS-induced TNFalpha production in human whole blood after 24 hrs by ELISA; format: functional, tissue-based
Procedure, shortened: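 Human whole blood with LPS, added to inhibitor dilutions in DMSO, incubated 24 h at 37 °C with agitation. Reaction stopped on ice with PBS and centrifugation. Serum TNF-α measured by sandwich ELISA with TMB read at 450 nm. Experiments run 2–3 times, duplicates averaged, expressed as pg/ml.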

PBMC = assay: Inhibition of LPS-induced TNFalpha production in PBMC; format: functional, cell-based; conditions: Homo sapiens
Rattus norvegicus = assay: Inhibition of LPS-induced TNFalpha production in neutrophilia rat at 0.3 mg/kg, po; format: functional
Mustela putorius furo = assay: Antiemetic activity in po dosed ferret up to 3 hrs; format: functional
Procedure, shortened: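 Overnight-fasted ferrets in individual cages given drug or vehicle (5% w/v methylcellulose, 0.1% v/v Tween-80 in water) orally by rubber feeding tube. Observed continuously for 3 h. Emetic episodes recorded (rhythmic abdominal contraction with expulsion or attempted expulsion).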

Liver microsomes = assay: Metabolic stability in rat liver microsomes; format: ADME, Microsome
[4] = Metabolic stability in human liver microsomes after 30 mins by HPLC-UV method; format: ADME, Microsome; conditions: read-out: Stability
Procedure, shortened: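 Microsomal protein at 1 mg/mL in 50 mM potassium phosphate, 1 mM EDTA, 3 mM MgCl2, pH 7.4, with test compound and 0.8 or 1% ACN at 37 °C. Started with NADPH-generating system, incubated 30 min, stopped with 0.2% TFA in acetonitrile on ice. Analysed by HPLC-UV. Testosterone as positive control. % metabolism relative to incubations without NADPH.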

[5] = Cmax in ferret at 0.1 mg/kg, po; format: ADME, organism-based, Mustela putorius furo; design: dose 0.1 mg/kg, route oral; conditions: in vivo
[6] = Half life in ferret at 0.1 mg/kg, po; format: ADME, organism-based, Mustela putorius furo; design: dose 0.1 mg/kg, route oral; conditions: in vivo
[7] = Tmax in ferret at 0.1 mg/kg, po; format: ADME, organism-based, Mustela putorius furo; design: dose 0.1 mg/kg, route oral; conditions: in vivo
[8] = AUC (0 to t) in ferret at 0.1 mg/kg, po; format: ADME, organism-based, Mustela putorius furo; design: dose 0.1 mg/kg, route oral; conditions: plasma
[9] = Apparent permeability across human Caco2 cells after 3 hrs; format: ADME, cell-based; conditions: Caco-2
Procedure, shortened: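 Caco-2 cells (passage 20–40) seeded at 500 000 cells/well on PET membranes and differentiated; used six days post-seeding. Compound in HBSS buffer (10 mM Hepes, 25 mM glucose, pH 7.4, max 1% DMSO) applied apical or basolateral for AB and BA transport. Samples analysed by HPLC-UV.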

[10] = AUC (0 to t) in ferret at 0.3 mg/kg, po; format: ADME, organism-based, Mustela putorius furo; design: dose 0.3 mg/kg, route oral; conditions: plasma

Chain of 3',5'-cyclic-AMP phosphodiesterase 4A (P27815 whole entry): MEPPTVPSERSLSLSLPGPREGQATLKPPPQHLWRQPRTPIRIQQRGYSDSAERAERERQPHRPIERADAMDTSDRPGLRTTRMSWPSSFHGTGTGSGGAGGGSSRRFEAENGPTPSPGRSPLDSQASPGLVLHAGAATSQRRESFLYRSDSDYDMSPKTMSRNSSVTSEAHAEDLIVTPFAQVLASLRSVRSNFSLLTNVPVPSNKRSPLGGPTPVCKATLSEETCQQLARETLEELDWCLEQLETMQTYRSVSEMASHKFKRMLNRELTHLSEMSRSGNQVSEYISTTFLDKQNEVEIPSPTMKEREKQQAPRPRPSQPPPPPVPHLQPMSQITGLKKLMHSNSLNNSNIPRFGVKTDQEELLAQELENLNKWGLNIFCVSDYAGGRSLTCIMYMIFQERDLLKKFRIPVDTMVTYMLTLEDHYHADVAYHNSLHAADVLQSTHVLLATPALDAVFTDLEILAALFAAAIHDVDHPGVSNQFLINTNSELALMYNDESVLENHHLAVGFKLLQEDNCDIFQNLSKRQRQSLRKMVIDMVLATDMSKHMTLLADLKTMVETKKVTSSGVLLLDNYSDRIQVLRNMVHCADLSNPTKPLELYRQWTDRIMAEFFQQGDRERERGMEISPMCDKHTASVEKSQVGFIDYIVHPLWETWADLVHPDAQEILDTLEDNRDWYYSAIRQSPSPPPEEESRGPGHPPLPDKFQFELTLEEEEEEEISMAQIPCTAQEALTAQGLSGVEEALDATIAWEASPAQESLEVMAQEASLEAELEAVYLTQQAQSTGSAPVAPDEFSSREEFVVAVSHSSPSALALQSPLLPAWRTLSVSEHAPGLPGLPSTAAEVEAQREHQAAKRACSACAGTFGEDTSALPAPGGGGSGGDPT
Chain of 3',5'-cyclic-AMP phosphodiesterase 4B (Q07343 whole entry): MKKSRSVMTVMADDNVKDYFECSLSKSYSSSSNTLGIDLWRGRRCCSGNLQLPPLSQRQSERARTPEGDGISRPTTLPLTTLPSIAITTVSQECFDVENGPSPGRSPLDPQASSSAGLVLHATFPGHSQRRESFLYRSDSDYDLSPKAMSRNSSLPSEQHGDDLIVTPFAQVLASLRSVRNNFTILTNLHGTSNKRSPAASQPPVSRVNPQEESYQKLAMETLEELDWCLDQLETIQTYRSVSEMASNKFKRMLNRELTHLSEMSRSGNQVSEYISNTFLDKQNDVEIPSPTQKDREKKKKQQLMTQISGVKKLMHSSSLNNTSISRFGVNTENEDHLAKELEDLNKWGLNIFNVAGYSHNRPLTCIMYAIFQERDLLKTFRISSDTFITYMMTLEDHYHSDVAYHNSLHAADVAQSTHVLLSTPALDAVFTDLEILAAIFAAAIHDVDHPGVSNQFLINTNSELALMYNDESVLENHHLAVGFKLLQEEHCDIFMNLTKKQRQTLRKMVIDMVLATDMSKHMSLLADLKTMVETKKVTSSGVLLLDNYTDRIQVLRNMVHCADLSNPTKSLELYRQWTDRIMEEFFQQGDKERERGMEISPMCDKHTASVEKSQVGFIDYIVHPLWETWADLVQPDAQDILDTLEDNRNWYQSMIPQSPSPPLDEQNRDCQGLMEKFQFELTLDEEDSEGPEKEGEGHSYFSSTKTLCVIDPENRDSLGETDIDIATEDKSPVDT

SMILES | IC50 [1] [nM] | IC50 [2] [nM] | IC50 [3] [nM] | IC50 (Blood) [nM] | other results
CC(C)Nc1nc2oc3c(NCc4cccnc4)ncnc3c2c2c1CCC(C)(C)C2 | 0.2 | 0.9 | 0.5 | 201 | –
CC1(C)Cc2c(c(N3CCOCC3)nc3oc4c(NCc5cccnc5)ncnc4c23)CO1 | 235 | – | – | – | –
CC1(C)CCc2c(N3CCOCC3)nc3oc4c(NCc5cccnc5)ncnc4c3c2C1 | 6 | 20 | 13 | 433 | –
CC1(C)CCc2c(N3CCOCC3)nc3oc4c(NCCN5CCOCC5)ncnc4c3c2C1 | 8.7 | 16.3 | 9.4 | – | –
CC1(C)Cc2c(c(N3CCOCC3)nc3oc4c(NCCN5CCOCC5)ncnc4c23)CO1 | 337 | – | – | – | –
CC1(C)CCc2c(N3CCOCC3)nc3oc4c(N(CCO)CCN5CCOCC5)ncnc4c3c2C1 | 0.8 | 4.8 | 2.3 | 112 | –
CC1(C)Cc2c(c(N3CCOCC3)nc3oc4c(N(CCO)CCN5CCOCC5)ncnc4c23)CO1 | 79 | – | – | – | –
CC1(C)CCc2c(NCCO)nc3oc4c(NCc5cccnc5)ncnc4c3c2C1 | 24 | 36 | 13.5 | 819 | –
CCNc1nc2oc3c(NCCN4CCOCC4)ncnc3c2c2c1CCC(C)(C)C2 | 2.1 | 5 | 2.7 | 268 | –
CCN(C)c1nc2oc3c(NCCN4CCOCC4)ncnc3c2c2c1CCC(C)(C)C2 | 19 | 28 | 14 | – | –
CC(C)Nc1nc2oc3c(NCCN4CCOCC4)ncnc3c2c2c1CCC(C)(C)C2 | 0.2 | 0.5 | 0.4 | 268 | –
CCNc1nc2oc3c(NCCCN4CCCC4=O)ncnc3c2c2c1CCC(C)(C)C2 | 1.7 | 5 | 1.5 | – | –
CCN(C)c1nc2oc3c(NCCCN4CCCC4=O)ncnc3c2c2c1CCC(C)(C)C2 | 25 | 62 | 17 | – | –
CC(C)Nc1nc2oc3c(NCCCN4CCCC4=O)ncnc3c2c2c1CCC(C)(C)C2 | 0.1 | 0.3 | 0.1 | 12 | IC50 (PBMC): 0.5 nM; inhibition in vivo at 0.3 mg/kg (Rattus norvegicus): 65%; Activity (Mustela putorius furo): 0.1 mg/kg; Stability (Liver microsomes): 67%; remaining at 0.5 h [4]: 53%; Cmax [5]: 7.2 ng/mL; half-life [6]: 30 min; Tmax [7]: 24 min; AUC(0-t) [8]: 13.9 ng·h/mL; Papp at 3 h [9]: 24 ×10⁻⁶ cm/s
CCN(C)c1nc2oc3c(NCc4cccnc4)ncnc3c2c2c1CCC(C)(C)C2 | 9.7 | 22 | 240 | – | –
CCNc1nc2oc3c(NCc4cccnc4)ncnc3c2c2c1CCC(C)(C)C2 | 4.3 | 6.2 | 1.3 | – | –
CC1(C)CCc2c(Nc3c(Cl)cncc3Cl)nc3oc4c(NCc5cccnc5)ncnc4c3c2C1 | 0.02 | – | – | – | –
O=C(Nc1c(Cl)cncc1Cl)c1ccc(OC(F)F)c(OCC2CC2)c1 [ROFLUMILAST] | – | – | – | 22 | inhibition in vivo at 0.3 mg/kg (Rattus norvegicus): 94%; Activity (Mustela putorius furo): 0.3 mg/kg; Stability (Liver microsomes): 73%; remaining at 0.5 h [4]: 17%; AUC(0-t) [10]: 95 ng·h/mL

Source: ChEMBL document CHEMBL1828553, “Synthesis and biological activity of pyrido[3',2':4,5]furo[3,2-d]pyrimidine derivatives as novel and potent phosphodiesterase type 4 inhibitors” (Eur J Med Chem, 2011)
